# Experimental data as given in ChEMBL document CHEMBL5107952, “Synthesis of low-molecular weight fucoidan derivatives and their binding abilities to SARS-CoV-2 spike proteins” (RSC Med Chem, 2021).
# Calls of active or inactive are those of the source. The calls are words filed in the database; no cut-off is given here.
# Legend:
# Spike glycoprotein [1] = target: T1, Spike glycoprotein (Severe acute respiratory syndrome coronavirus 2, UniProt P0DTC2); assay: Competitive inhibition of biotinylated heparin binding to His-tagged wild type SARS-COV-2 spike protein assessed inhibition constant incubated for 300 sec by biolayer interferometry streptavidin sensor based assay
# Summary of the method: (§1)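 Streptavidin BLI sensor tips loaded with biotinylated heparin and exposed to wild-type S protein (1 μM) mixed with test compound (0–500 μM) in TBS (20 mM Tris, pH 7.4, 0.02% BSA). Bound (%) was taken from the BLI response. IC50 came from nonlinear regression, and Ki was derived from IC50 by the Cheng–Prusoff equation.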
# [2] = target: Spike glycoprotein (Severe acute respiratory syndrome coronavirus 2) (UniProt P0DTC2); assay: Competitive inhibition of biotinylated heparin binding to His-tagged wild type SARS-COV-2 spike protein at 50 uM incubated for 300 sec by biolayer interferometry streptavidin sensor based assay
# Spike glycoprotein [3] = target: T1, Spike glycoprotein; assay: Competitive inhibition of biotinylated heparin binding to His-tagged wild type SARS-COV-2 spike protein incubated for 300 sec by biolayer interferometry streptavidin sensor based assay; summary of the method: as §1
Compound,Ki (Spike glycoprotein [1]) [µM],inhibition [2],IC50 (Spike glycoprotein [3]) [µM]
CCCCCCCCO[C@H]1O[C@@H](C)[C@@H](O[C@@H]2O[C@@H](C)[C@@H](O[C@@H]3O[C@@H](C)[C@@H](O[C@@H]4O[C@@H](C)[C@@H](OS(=O)(=O)O)[C@@H](OS(=O)(=O)O)[C@@H]4OS(=O)(=O)O)[C@@H](OS(=O)(=O)O)[C@@H]3OS(=O)(=O)O)[C@@H](OS(=O)(=O)O)[C@@H]2OS(=O)(=O)O)[C@@H](OS(=O)(=O)O)[C@@H]1OS(=O)(=O)O,3.02,Active,86.9
CCCCCCCCO[C@H]1O[C@@H](C)[C@@H](OS(=O)(=O)O)[C@@H](O[C@@H]2O[C@@H](C)[C@@H](OS(=O)(=O)O)[C@@H](O[C@@H]3O[C@@H](C)[C@@H](OS(=O)(=O)O)[C@@H](O[C@@H]4O[C@@H](C)[C@@H](OS(=O)(=O)O)[C@@H](OS(=O)(=O)O)[C@@H]4OS(=O)(=O)O)[C@@H]3OS(=O)(=O)O)[C@@H]2OS(=O)(=O)O)[C@@H]1OS(=O)(=O)O,,< 10%,
CCCCCCCCO[C@H]1O[C@@H](C)[C@@H](O[C@@H]2O[C@@H](C)[C@@H](OS(=O)(=O)O)[C@@H](O[C@@H]3O[C@@H](C)[C@@H](O[C@@H]4O[C@@H](C)[C@@H](OS(=O)(=O)O)[C@@H](OS(=O)(=O)O)[C@@H]4OS(=O)(=O)O)[C@@H](OS(=O)(=O)O)[C@@H]3OS(=O)(=O)O)[C@@H]2OS(=O)(=O)O)[C@@H](OS(=O)(=O)O)[C@@H]1OS(=O)(=O)O,,Active,
